Laboratory results reported in ChEMBL document CHEMBL2177082, “Identification of a promising drug candidate for the treatment of type 2 diabetes based on a P2Y(1) receptor agonist” (J Med Chem, 2012).
One block for each compound: values may come before it. Activity calls are given as the source filed them. The rule behind the calls is not given here.

How the values were obtained:
P2Y purinoceptor 1 [1] = molecular target: P2Y purinoceptor 1 (Meleagris gallopavo, UniProt P49652); experiment: Agonist activity at turkey P2Y1R expressed in 1321N1 cells assessed as increase in intracellular calcium concentration by spectrofluorimetry; assay type: functional, cell-based
P2Y purinoceptor 1 (Meleagris gallopavo, UniProt P49652), sequence (P49652 whole entry): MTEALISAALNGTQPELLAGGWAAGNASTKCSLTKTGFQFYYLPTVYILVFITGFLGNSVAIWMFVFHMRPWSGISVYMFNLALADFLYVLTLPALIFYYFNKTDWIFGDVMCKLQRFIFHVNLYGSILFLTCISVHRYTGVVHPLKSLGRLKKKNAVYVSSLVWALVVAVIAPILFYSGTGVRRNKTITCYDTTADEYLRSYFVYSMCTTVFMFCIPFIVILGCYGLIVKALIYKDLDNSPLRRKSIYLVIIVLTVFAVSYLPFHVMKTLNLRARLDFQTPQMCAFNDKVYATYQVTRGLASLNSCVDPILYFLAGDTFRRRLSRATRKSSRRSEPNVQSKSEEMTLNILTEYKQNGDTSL
Procedure, shortened: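 Cell suspensions were treated with nucleotide at various concentrations at 37 °C in 10 mM Hepes-buffered saline pH 7.4 with 1 mM CaCl2 and 1 mM MgCl2. Maximal [Ca2+]i rise was read by dual-excitation spectrofluorometry and fitted to give EC50. Three experiments on separate days.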

Serum [2] = experiment: (§1) Half life in human serum at 40 mM by HPLC; assay type: ADME, cell-free; settings: 40000 µM
Procedure, shortened: (§2)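 Serum came from a healthy volunteer's whole blood (12 h at 4 °C, spun 1500g, stored at −80 °C). A 40 mM stock in water was mixed with serum and RPMI-1640 (1:3 serum:medium) and incubated at 37 °C for up to 24 h.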

[3] = Half life in Tris buffer at pH 9.8 at 0.2 mg by HPLC in presence of alkaline phosphatase; assay type: physicochemical; settings: in vitro
Procedure, shortened: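 Compound 0.2 mg incubated with calf intestine alkaline phosphatase 12.5 units in Tris-HCl/MgCl2 at final pH 9.8 and 37 °C. Sampled hourly for 8 h; reaction stopped at 80 °C for 15 min. Samples passed through an anion-exchange cartridge. Half-life from change in HPLC peak area.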

[4] = Metabolic stability in human serum assessed as hydrolysis of compound at 40 mM incubated for 24 hrs measured after every 1 hr over 24 hrs by HPLC; assay type: ADME, cell-free; settings: read-out: Drug metabolism
Procedure, shortened: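 40 mM stock in water, 4.5 μL, combined with 180 μL human serum (healthy volunteer) and 540 μL RPMI-1640 and incubated at 37 °C for up to 24 h. Aliquots were heated to 80 °C for 30 min, cleaned up, and analysed by HPLC. Heat-only controls were run without serum. Hydrolysis was followed from the change in HPLC peak area.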

[5] = molecular target: P2Y purinoceptor 2 (Homo sapiens) (UniProt P41231); experiment: Agonist activity at P2Y2R; assay type: functional
P2Y purinoceptor 2 (Homo sapiens), sequence (P41231 whole entry): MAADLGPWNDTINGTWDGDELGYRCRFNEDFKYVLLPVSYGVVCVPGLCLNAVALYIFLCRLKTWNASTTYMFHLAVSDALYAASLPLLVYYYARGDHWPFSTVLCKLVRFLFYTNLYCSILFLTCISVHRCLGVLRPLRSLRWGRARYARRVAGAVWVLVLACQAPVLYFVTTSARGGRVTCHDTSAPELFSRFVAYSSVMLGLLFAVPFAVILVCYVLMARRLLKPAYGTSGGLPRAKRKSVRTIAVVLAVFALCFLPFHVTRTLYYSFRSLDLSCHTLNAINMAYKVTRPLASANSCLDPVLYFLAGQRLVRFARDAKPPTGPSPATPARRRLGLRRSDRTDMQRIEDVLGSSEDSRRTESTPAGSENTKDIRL

[6] = molecular target: P2Y purinoceptor 4 (Homo sapiens) (UniProt P51582); experiment: Agonist activity at P2Y4R; assay type: functional
P2Y purinoceptor 4 (Homo sapiens), sequence (P51582 whole entry): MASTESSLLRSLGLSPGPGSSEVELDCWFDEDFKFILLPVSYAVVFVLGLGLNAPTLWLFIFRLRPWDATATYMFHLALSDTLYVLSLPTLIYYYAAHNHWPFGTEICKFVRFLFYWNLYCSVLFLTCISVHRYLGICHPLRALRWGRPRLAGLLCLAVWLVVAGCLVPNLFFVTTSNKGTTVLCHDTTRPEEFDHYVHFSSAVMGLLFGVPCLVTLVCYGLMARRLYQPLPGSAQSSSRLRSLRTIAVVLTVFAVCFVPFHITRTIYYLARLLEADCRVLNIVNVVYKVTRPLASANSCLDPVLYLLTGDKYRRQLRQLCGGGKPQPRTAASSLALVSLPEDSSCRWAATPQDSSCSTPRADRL

[7] = molecular target: P2Y purinoceptor 6 (Homo sapiens) (UniProt Q15077); experiment: Agonist activity at P2Y6R; assay type: functional
P2Y purinoceptor 6 (Homo sapiens), sequence (Q15077 whole entry): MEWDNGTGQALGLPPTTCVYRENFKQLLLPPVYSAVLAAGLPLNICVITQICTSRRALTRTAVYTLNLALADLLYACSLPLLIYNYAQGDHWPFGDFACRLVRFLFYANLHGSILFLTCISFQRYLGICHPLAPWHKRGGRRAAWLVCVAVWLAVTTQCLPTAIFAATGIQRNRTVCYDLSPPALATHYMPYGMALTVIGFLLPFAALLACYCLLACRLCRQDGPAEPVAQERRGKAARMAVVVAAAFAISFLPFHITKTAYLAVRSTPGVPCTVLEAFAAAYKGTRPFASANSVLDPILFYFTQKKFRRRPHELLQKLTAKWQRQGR

Serum [8] = experiment: Ratio of half life of compound to half life of ADP in human serum at 40 mM by HPLC; assay type: ADME, cell-free; settings: 40000 µM; procedure, shortened: as §2
[9] = as §1; assay type: ADME, cell-free; procedure, shortened: as §2
[10] = Half life in HCL/KCL buffer at pH 1.4 at 1.5 mg by HPLC; assay type: physicochemical
Procedure, shortened: (§3)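 Diastereomeric mixture, 1.5 mg, dissolved in 0.2 M HCl/KCl buffer adjusted to pH 1.4 and kept at 37 °C with hourly sampling. Parent HPLC peak integrated over time (TEAA/acetonitrile 88:12) and fitted to pseudo-first-order kinetics to give rate constant and t1/2.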

[11] = Chemical stability in HCL/KCL buffer at pH 1.4 assessed as hydrolysis rate constant of compound at 1.5 mg incubated for 24 hrs measured after every 1 hr over 12 hrs by HPLC; assay type: physicochemical; settings: pH 1.4, 24 h; procedure, shortened: as §3
Mus musculus [12] = experiment: Antiplatelet activity in Balb/c mouse assessed as inhibition of ADP-induced aggregation measuring prolongation of bleeding time at 30 mg/kg body weight, iv; assay type: functional
Procedure, shortened: (§4)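 Anaesthetised Balb/c mice given compound iv (0.3, 3 or 30 mg/kg) or saline. Five minutes later 2 mm of the tail tip was cut and the tail placed vertically in saline. Time to first arrest of bleeding (no bleeding for 20 s) was recorded. Bars are standard deviation.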

[13] = molecular target: P2Y purinoceptor 1 (Rattus norvegicus) (UniProt P49651); experiment: Agonist activity at rat P2Y1R assessed as glucose-dependent insulin secretion relative to control; assay type: functional
P2Y purinoceptor 1 (Rattus norvegicus), sequence (P49651 whole entry): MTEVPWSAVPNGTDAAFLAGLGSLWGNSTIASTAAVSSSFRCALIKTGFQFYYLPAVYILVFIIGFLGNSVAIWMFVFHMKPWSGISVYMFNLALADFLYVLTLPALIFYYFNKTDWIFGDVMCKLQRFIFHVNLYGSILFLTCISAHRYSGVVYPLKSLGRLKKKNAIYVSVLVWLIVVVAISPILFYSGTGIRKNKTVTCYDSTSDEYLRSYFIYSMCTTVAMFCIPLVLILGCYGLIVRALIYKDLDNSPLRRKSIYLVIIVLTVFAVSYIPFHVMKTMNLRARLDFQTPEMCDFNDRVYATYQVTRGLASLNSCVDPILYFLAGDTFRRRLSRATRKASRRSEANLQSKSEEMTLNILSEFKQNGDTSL

P2Y purinoceptor 1 [14] = molecular target: T1, P2Y purinoceptor 1 (Rattus norvegicus, UniProt P49651); experiment: Agonist activity at rat P2Y1R expressed in HEK293 cells assessed as release of intracellular calcium by fluorescence based assay; assay type: functional, cell-based
T1 sequence (P49651 whole entry): as above

P2Y purinoceptor 1 [15] = molecular target: T1, P2Y purinoceptor 1; experiment: Agonist activity at rat P2Y1R assessed as glucose-dependent insulin secretion; assay type: functional
Mus musculus [16] = experiment: Antidiabetic activity in db+/db- diabetic mouse model assessed as reduction in blood glucose level at 30 mg/kg body weight, iv administered 10 min post glucose challenge measured over 15 to 120 mins; assay type: functional, organism-based; set-up: dose 30 mg/kg
Procedure, shortened: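 Male db+/db− mice, 8 weeks old, grouped by body weight and glucose, then fasted overnight. Oral glucose 2 g/kg by gavage. Compound 30 mg/kg iv as in the naive-animal OGTT; n = 5. Blood glucose by glucometer at −30, 0, 15, 30, 60 and 120 min.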

[17] = molecular target: P2Y purinoceptor 12 (Homo sapiens) (UniProt Q9H244); experiment: Antagonist activity at human P2Y12R expressed in […] cells assessed as intracellular calcium level in presence of ADP; assay type: functional, cell-based
P2Y purinoceptor 12 (Homo sapiens), sequence (Q9H244 whole entry): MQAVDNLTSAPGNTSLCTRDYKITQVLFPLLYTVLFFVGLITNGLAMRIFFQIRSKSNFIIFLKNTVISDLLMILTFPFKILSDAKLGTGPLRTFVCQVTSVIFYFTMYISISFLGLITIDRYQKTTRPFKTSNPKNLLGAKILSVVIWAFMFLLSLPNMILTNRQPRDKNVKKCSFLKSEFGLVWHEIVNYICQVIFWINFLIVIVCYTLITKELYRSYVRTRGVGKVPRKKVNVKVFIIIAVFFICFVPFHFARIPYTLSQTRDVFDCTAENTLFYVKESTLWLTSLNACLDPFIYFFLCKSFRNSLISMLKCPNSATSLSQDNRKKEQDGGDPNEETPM

Rattus norvegicus [18] = experiment: Antiplatelet activity in Lewis rat assessed as inhibition of ADP-induced aggregation measuring prolongation in bleeding time at 30 mg/kg body weight, po administered 30 mins prior to tail incision measured after 5 mins; assay type: functional, organism-based; set-up: dose 30 mg/kg
Procedure, shortened: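 Lewis rats given compound 30 mg/kg or aspirin 10 mg/kg PO 30 min before tail incision; n = 5. 2 mm tail tip cut, tail placed in saline. Time to first bleeding arrest (20 s without bleeding) was recorded, and blood volume was judged against calibrated volumes after brief 600g spin.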

Mus musculus [19] = experiment: Antiplatelet activity in Balb/c mouse assessed as inhibition of ADP-induced aggregation measuring prolongation in bleeding time at 30 mg/kg body weight, iv administered prior to tail incision measured after 5 mins relative to active clopidogrel metabolite R-361015; assay type: functional; procedure, shortened: as §4
[20] = Antiplatelet activity in human platelet rich plasma assessed as inhibition of ADP-induced platelet aggregation at 0.3 to 10 uM measured after 6 mins by aggregometry relative to control; assay type: functional
Procedure, shortened: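 Human platelet-rich plasma was obtained by spinning normal human plasma at 4400g for 30 s. PRP was incubated 15 min at 37 °C, then aggregation was induced with ADP (10 μM) and read after 6 min on a platelet aggregation profiler. PRP came from one subject, tested in duplicate. Prasugrel metabolite at 10 μM served as the positive control.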

Platelet = experiment: Antiplatelet activity in human platelet rich plasma assessed as inhibition of ADP-induced platelet aggregation measured after 6 mins by aggregometry; assay type: functional
Procedure, shortened: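 Human PRP obtained by centrifuging plasma at 4400g for 30 s. PRP was incubated 15 min at 37 °C with compound (0.3–10 μM), then aggregation was induced with ADP 10 μM and read after 6 min on a platelet aggregation profiler. Prasugrel metabolite 10 μM served as positive control. One donor, duplicates.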

Mus musculus [21] = experiment: Antidiabetic activity in STZ treated fasted ICR mouse assessed as reduction in blood glucose level at 30 mg/kg body weight, iv administered 10 min post glucose challenge measured over 15 to 120 mins; assay type: functional, organism-based; set-up: dose 30 mg/kg
Procedure, shortened: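 Male ICR mice given STZ 100 mg/kg IP after 4 h fast. On day 10, after ~16 h overnight fast, oral D-glucose 1 g/kg was given at 0 min. Compound was dosed iv at 7.5, 15 or 30 mg/kg 10 min after glucose; saline controls. Blood glucose by glucometer at 15, 30, 60 and 120 min. n = 5.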

Rattus norvegicus [22] = experiment: Antidiabetic activity in overnight fasted Wister Han rat assessed as reduction in blood glucose level at 30 mg/kg body weight, iv administered 10 mins post glucose challenge measured within 45 mins (reference value: 155 mg/dl); assay type: functional
Mus musculus [23] = experiment: Antidiabetic activity in overnight fasted CD1 mouse assessed as reduction in blood glucose level at 30 mg/kg body weight, iv administered 10 mins post glucose challenge; assay type: functional, organism-based; set-up: dose 30 mg/kg
Rattus norvegicus [24] = experiment: Antiplatelet activity in Lewis rat assessed as inhibition of ADP-induced aggregation measuring prolongation in bleeding time at 10 mg/kg body weight, po administered 30 mins prior to tail incision measured after 5 mins; assay type: functional, organism-based; set-up: dose 10 mg/kg
Procedure, shortened: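 Anesthetized Lewis rats (n = 5) were dosed orally 30 min before the tail was cut. Then 2 mm of tail tip was removed and the tail was placed upright in a saline-filled tube. Time to first arrest of bleeding (no bleeding for 20 s) was recorded.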

Compound: B[P@](=O)(OC[C@H]1O[C@@H](n2cnc3c(N)ncnc32)[C@H](O)[C@@H]1O)OP(=O)(O)O
EC50 (P2Y purinoceptor 1 [1]): 960 nM

Compound: Nc1ncnc2c1ncn2[C@@H]1O[C@H](COP(=O)(O)OP(=O)(O)O)[C@@H](O)[C@H]1O [ADENOSINE DIPHOSPHATE]
t1/2 (Serum [2]): 2 h | t1/2 [3]: 4 h

Compound: CSc1nc(N)c2ncn([C@@H]3O[C@H](COP(=O)(O)OP(=O)(O)O)[C@@H](O)[C@H]3O)c2n1
t1/2 (Serum [2]): 23 h | metabolised at 24 h, 40000 µM [4]: 50% | t1/2 [3]: 4.5 h

Compound: BP(=O)(OC[C@H]1O[C@@H](n2cnc3c(N)ncnc32)[C@H](O)[C@@H]1O)OP(=O)(O)O (stereo not given in full)
Activity [5]: inactive | Activity [6]: inactive | Activity [7]: inactive

Ratio (Serum [8]): 7 | half-life at 40000 µM [9]: 14 h | EC50 (P2Y purinoceptor 1 [1]): 190 nM
Compound: B[P@](=O)(OC[C@H]1O[C@@H](n2cnc3c(N)nc(SC)nc32)[C@H](O)[C@@H]1O)OP(=O)(O)OP(=O)(O)OC[C@H]1O[C@@H](n2cnc3c(N)nc(SC)nc32)[C@H](O)[C@@H]1O.CCCCN(CCCC)CCCC.CCCCN(CCCC)CCCC.CCCCN(CCCC)CCCC (single isomer, unassigned)

Compound: [BH3-]P(=O)(OC[C@H]1O[C@@H](n2cnc3c(N)nc(SC)nc32)[C@H](O)[C@@H]1O)OP(=O)([O-])[O-].[Na+].[Na+].[Na+] (mixture of isomers)
half-life [10]: 7.3 h | Drug degradation [11]: 2 ×10⁻⁵ /s | metabolised at 24 h, 40000 µM [4]: 30% | Activity [5]: inactive | Activity [6]: inactive | Activity [7]: inactive

Compound: CC(=O)Oc1cc2c(s1)CCN(C(C(=O)C1CC1)c1ccccc1F)C2 (stereo not given)
Time (Mus musculus [12]): 9 min

fold change (FC) [13]: 9 | EC50 (P2Y purinoceptor 1 [14]): 2.6 nM | EC50 (P2Y purinoceptor 1 [15]): 28.1 nM
Compound: B[P@@](=O)(OC[C@H]1O[C@@H](n2cnc3c(N)nc(SC)nc32)[C@H](O)[C@@H]1O)OP(=O)(O)OP(=O)(O)O

Compound: [BH3-][P@@](=O)(OC[C@H]1O[C@@H](n2cnc3c(N)ncnc32)[C@H](O)[C@@H]1O)OP(=O)([O-])[O-].[Na+].[Na+].[Na+]
t1/2 (Serum [2]): 3.5 h | EC50 (P2Y purinoceptor 1 [1]): 220 nM | t1/2 [3]: 4.2 h

Activity [5]: inactive | Activity [6]: inactive | Activity [7]: inactive
Compound: BP(=O)(OC[C@H]1O[C@@H](n2cnc3c(N)nc(SC)nc32)[C@H](O)[C@@H]1O)OP(=O)(O)OP(=O)(O)OC[C@H]1O[C@@H](n2cnc3c(N)nc(SC)nc32)[C@H](O)[C@@H]1O.CCCCN(CCCC)CCCC.CCCCN(CCCC)CCCC.CCCCN(CCCC)CCCC (mixture of isomers)

Compound: [BH3-][P@@](=O)(OC[C@H]1O[C@@H](n2cnc3c(N)nc(SC)nc32)[C@H](O)[C@@H]1O)OP(=O)([O-])[O-].[Na+].[Na+].[Na+]
Time (Mus musculus [12]): 16 min | Activity (Mus musculus [16]): Active | Activity [17]: Active | inhibition (Rattus norvegicus [18]): Active | fold change (FC) (Mus musculus [19]): 1.5 | fold change (FC) [20]: 3 | inhibition (Platelet): Active | Activity (Mus musculus [21]): Active | Activity (Rattus norvegicus [22]): 87 mg/dL | half-life at 40000 µM [9]: > 24 h | t1/2 [3]: 6 h

Compound: B[P@](=O)(OC[C@H]1O[C@@H](n2cnc3c(N)nc(SC)nc32)[C@H](O)[C@@H]1O)OP(=O)(O)O
Activity (Mus musculus [23]): inactive | EC50 (P2Y purinoceptor 1 [1]): 1100 nM

Ratio (Serum [8]): 7 | half-life at 40000 µM [9]: 14 h | EC50 (P2Y purinoceptor 1 [1]): 140 nM
Compound: B[P@@](=O)(OC[C@H]1O[C@@H](n2cnc3c(N)nc(SC)nc32)[C@H](O)[C@@H]1O)OP(=O)(O)OP(=O)(O)OC[C@H]1O[C@@H](n2cnc3c(N)nc(SC)nc32)[C@H](O)[C@@H]1O.CCCCN(CCCC)CCCC.CCCCN(CCCC)CCCC.CCCCN(CCCC)CCCC

Compound: CC(=O)Oc1ccccc1C(=O)O
inhibition (Rattus norvegicus [24]): Active
